This note sets out measurements from ChEMBL document CHEMBL5316305, “An Empirical Quantitative Structure-Activity Relationship Equation Assists the Discovery of High-Affinity Phosphodiesterase 4D Inhibitors as Leads to PET Radioligands” (J Med Chem, 2023).

For orientation: IC50 means the concentration needed to halve the response being measured.

Each structure is given as a SMILES string.

Experiment [1] deals with T1, 3',5'-cyclic-AMP phosphodiesterase 4B (Homo sapiens, UniProt Q07343, S133D). Kind of experiment: Inhibition of human PDE4B1 S133D mutant by coupled enzyme based fluorescence analysis. In a few lines:
(§1)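 Mutationally activated dimeric enzymes: PDE4D7-S129D (PDE4D*) and PDE4B1-S133D (PDE4B*). A real-time coupled enzyme assay measured inhibition instead of a fluorescein-labeled cAMP substrate, because the label prevents UCR2 closure. PDE4B* was used to assess subtype selectivity. The method otherwise followed earlier work.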

The nature of experiment [2]: Inhibition of human PDE4D7 S129D mutant by coupled enzyme based fluorescence analysis.
Another experiment is filed under the species Homo sapiens. Kind of experiment: Selectivity index, ratio of IC50 for human PDE4B1 S133D mutant to IC50 for human PDE4D7 S129D mutant.
Experiment [3] is described as follows: Selectivity index, ratio of IC50 for PDE4B1 S133D mutant (unknown origin) to IC50 for PDE4D7 S129D mutant (unknown origin). In a few lines:
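B/D ratio is the IC50 against PDE4B1-S133D (PDE4B*) divided by the IC50 against PDE4D7-S129D (PDE4D*). Both IC50s come from the real-time coupled enzyme assay on the mutationally activated dimeric enzymes.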

For experiment [4], the target named is T1, 3',5'-cyclic-AMP phosphodiesterase 4B. The experiment in a line: Inhibition of PDE4B1 S133D mutant (unknown origin) preincubated for 5 to 10 mins followed by substrate addition and measured for 10 mins by coupled enzyme based fluorescence analysis. In a few lines: as §1
Experiment [5] can be described thus: Inhibition of PDE4D7 S129D mutant (unknown origin) preincubated for 5 to 10 mins followed by substrate addition and measured for 10 mins by coupled enzyme based fluorescence analysis. More on the design: species or system Homo sapiens. In a few lines: as §1

T1 sequence (Q07343 whole entry S133D): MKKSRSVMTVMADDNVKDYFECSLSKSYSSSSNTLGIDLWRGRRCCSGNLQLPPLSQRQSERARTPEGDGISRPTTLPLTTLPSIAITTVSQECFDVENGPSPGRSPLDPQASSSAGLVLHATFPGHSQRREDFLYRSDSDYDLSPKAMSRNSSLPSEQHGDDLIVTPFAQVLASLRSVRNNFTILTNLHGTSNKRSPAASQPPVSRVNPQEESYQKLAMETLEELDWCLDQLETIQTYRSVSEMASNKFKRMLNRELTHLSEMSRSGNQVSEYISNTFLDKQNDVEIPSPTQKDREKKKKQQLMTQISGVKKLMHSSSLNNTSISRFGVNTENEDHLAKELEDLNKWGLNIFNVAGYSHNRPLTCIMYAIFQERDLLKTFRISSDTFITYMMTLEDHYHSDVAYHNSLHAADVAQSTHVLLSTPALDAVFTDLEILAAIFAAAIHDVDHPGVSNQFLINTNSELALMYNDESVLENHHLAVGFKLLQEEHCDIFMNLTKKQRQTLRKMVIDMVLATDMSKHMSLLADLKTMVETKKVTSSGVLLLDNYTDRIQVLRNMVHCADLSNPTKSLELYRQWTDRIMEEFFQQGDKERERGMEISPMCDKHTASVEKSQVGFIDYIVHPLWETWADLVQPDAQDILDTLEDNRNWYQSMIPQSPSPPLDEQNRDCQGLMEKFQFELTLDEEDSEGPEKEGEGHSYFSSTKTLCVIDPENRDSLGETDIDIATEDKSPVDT

The compound `COc1ccc(Cc2cn[nH]c2)nc1-c1cccc([N+](=O)[O-])c1` gave an IC50 in experiment [1] of 0.28 µM.

As to `COc1ccc(Cc2cnn(C)c2)nc1-c1cccc(Cl)c1`, the figures for the IC50 in experiment [1] and in experiment [2] were 0.858 µM and 0.0005 µM, respectively. Moreover, the Ratio IC50 in the experiment listed under Homo sapiens was 1670.

Compound `COc1ccc(Cc2ccncc2)nc1-c1cccc(Cl)c1` returned an IC50 in experiment [1] of 0.72 µM. In other words, the sub-micromolar range.

Consider `COc1ccc(Cc2ccncc2)nc1-c1cccc([N+](=O)[O-])c1`, for which it took 1.12 µM to reach half-maximal inhibition in experiment [1] (IC50).

On to `COc1ccc(Oc2cn[nH]c2)nc1-c1cccc(Cl)c1`, for which, in experiment [3], the Ratio IC50 amounted to 14. In addition, the values for the IC50 in experiment [4] and in experiment [5] were 4.16 µM and 0.306 µM, respectively.

For `COc1cccc(-c2nc(Cc3ccc(CCO)cc3)ccc2OC(F)F)c1`, the Ratio IC50 in experiment [3] was determined as 581. Besides, the concentration for half-maximal inhibition (IC50) in experiment [4] came out at 4 µM; in experiment [5] it was 0.0069 µM.

For the compound `FC(F)Oc1ccc(Cn2ccnc2)nc1-c1cccc(OCc2ccccc2)c1`, the Ratio IC50 in experiment [3] amounted to 0.54. Further, the figures for the IC50 in experiment [4] and in experiment [5] were 0.046 µM and 0.085 µM, respectively.

For `COc1ccc(Cc2ccncc2)nc1-c1cccc(OC(F)F)c1`, the Ratio IC50 in experiment [3] amounted to 364. The IC50 in experiment [4] worked out at 0.665 µM. Also, in experiment [5], the IC50 is 0.0018 µM and the logIC50 was 0.26 log(nM).

In the case of `COc1cccc(-c2nc(Cn3cccn3)ccc2OC(F)F)c1`, the Ratio IC50 in experiment [3] is 4. The IC50 in experiment [4] came out at 1.06 µM; in experiment [5], 0.281 µM.

Consider `COc1ccc(Oc2cn[nH]c2)nc1-c1cccc(F)c1`, for which the Ratio IC50 in experiment [3] turned out to be 5. Besides, the IC50 in experiment [4] is 4.54 µM; in experiment [5] it was 0.836 µM.

Regarding `Fc1cccc(-c2nc(Nc3cn[nH]c3)ccc2OC(F)F)c1`, the Ratio IC50 in experiment [3] worked out at 13. In addition, the values for the 50% inhibitory concentration (IC50) in experiment [4] and in experiment [5] were 1.75 µM and 0.136 µM, respectively.

Take `COc1ccc(Cn2cccn2)nc1-c1cccc(Cl)c1`: in experiment [3], the Ratio IC50 was 8. Also, the figures for the concentration for half-maximal inhibition (IC50) in experiment [4] and in experiment [5] were 9.17 µM and 1.15 µM, respectively.

For `COc1ccc(Cc2cn[nH]c2)nc1-c1cccc(F)c1`, in experiment [3], the Ratio IC50 is 42. Also, the 50% inhibitory concentration (IC50) in experiment [4] is 0.995 µM; in experiment [5], 0.0238 µM.

Regarding `COc1ccc(Cc2cnn(C)c2)nc1-c1cccc(OC(F)F)c1`, the Ratio IC50 in experiment [3] worked out at 137. Besides, the IC50 in experiment [4] was determined as 1.44 µM; in experiment [5], 0.011 µM.

Regarding `Fc1cccc(-c2nc(Cn3ccnc3)ccc2OC(F)F)c1`, in experiment [3], the Ratio IC50 was 54. The same compound came in with a half-inhibitory concentration (IC50) in experiment [4] of 0.198 µM. Moreover, in experiment [5], it took 0.0037 µM to reach half-maximal inhibition (IC50) and the logIC50 is 0.57 log(nM).

As to `O=[N+]([O-])c1cccc(-c2nc(Cn3ccnc3)ccc2OC(F)F)c1`, the Ratio IC50 in experiment [3] came to 270. The IC50 was 0.081 µM in experiment [4] and 0.0003 µM in experiment [5].
